Assay outcomes (PubChem BioAssay)
TCR-CD3 inh: human TCR-CD3 binding inhibition; AID 651800; inhibition, % at 9.4 µM; 360,000 compounds, 0.37% hits; TAMRA-labeled TCR probe fluorescence, biochemical; in the data active = inhibition above about 19%;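 note: recombinant mutant TCR 2C K166C tagged with TAMRA read by polarization; 0% = receptor in buffer alone and 100% = receptor with positive control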
PRMT1 inh: PRMT1 (human) inhibition, primary screen. recombinant PRMT1, activity-based probe fluorescence polarization. AID 652257. 370,000 compounds, 1.3% hits. inhibition, % at 2.79 µM. Q99873;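 active = inhibition above about 21% made by adding two undisclosed values, limit read from the data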
rCAG RNA binder: r(CAG) repeat RNA binding | 370,000 compounds, 1.3% hits | TO-PRO-1 dye displacement fluorescence | inhibition, % at 3 µM | AID 651821;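 active = inhibition above the plate cutoff, the mean of all test compounds on that plate plus 3 SD, cut at about 35% in these data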;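 note: 0% = DMSO alone and 100% = 100 µM mitoxantrone as full dye displacement; higher means more dye released from RNA so lower well fluorescence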
SIAE inh: blocks human sialic acid acetylesterase. Q9HAT2. SIAE FP-Rh probe binding, fluorescence polarization. inhibition, % at 9.66 µM. 370,000 compounds, 0.69% hits;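 active = inhibition above a cutoff: mean of compounds within the control limits plus 3 SD of those, cut at about 17% in these data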;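 note: 0% = plate median of compound wells and 100% = probe without SIAE protein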
Target sequence (Q9HAT2 whole entry, looked up): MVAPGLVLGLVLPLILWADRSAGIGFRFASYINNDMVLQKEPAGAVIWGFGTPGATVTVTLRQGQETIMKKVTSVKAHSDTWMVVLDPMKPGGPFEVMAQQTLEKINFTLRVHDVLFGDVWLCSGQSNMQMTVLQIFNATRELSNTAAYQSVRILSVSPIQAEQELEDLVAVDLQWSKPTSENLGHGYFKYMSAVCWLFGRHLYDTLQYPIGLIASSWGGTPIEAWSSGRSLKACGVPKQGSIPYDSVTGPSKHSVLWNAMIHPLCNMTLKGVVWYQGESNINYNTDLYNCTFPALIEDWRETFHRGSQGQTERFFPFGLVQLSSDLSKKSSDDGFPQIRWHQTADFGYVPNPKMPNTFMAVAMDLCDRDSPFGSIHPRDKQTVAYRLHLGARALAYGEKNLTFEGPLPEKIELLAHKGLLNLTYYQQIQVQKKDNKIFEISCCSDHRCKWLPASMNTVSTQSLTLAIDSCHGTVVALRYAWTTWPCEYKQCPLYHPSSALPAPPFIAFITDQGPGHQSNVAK
ABHD4 inh: inhibitors of mouse ABHD4. purified mABHD4, FP-Rh probe fluorescence polarization. Q8VD66. inhibition, % at 8.92 µM. 370,000 compounds, 0.54% hits;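 active = inhibition exceeding the mean over every tested compound plus 3 SD, cut at about 30% in these data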;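 note: 0% = plate median of compound wells and 100% = S159A mutant with DMSO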
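Assay system: Wild-type mouse ABHD4 protein | Medium: HEPES pH 7.0 buffer, 150 mM NaCl, 0.01% Pluronic F-127 | Incubation: Enzyme–compound pre-incubation 45 min, then probe 60 min, both 25 °C | Technique: Fluorescence polarization with parallel and perpendicular emission, 525/598 nm | Evaluation: % inhibition of FP-Rh probe binding versus controls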
PRMT1 inh conf: confirmation of human PRMT1 inhibitors; shares compounds with PRMT1 inh; recombinant His-PRMT1, activity-based probe fluorescence polarization; inhibition, % at 2.79 µM; 3,300 compounds, 42% hits; AID 687036;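 active = mean inhibition across replicates above the hit cutoff derived for the earlier primary screen, cut at about 22% in these data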
Numbers without * were called inactive; . = no result given. This is a sample that favours compounds with a hit; in the whole collection about 3.3% have one here.

SMILES	TCR-CD3 inh	PRMT1 inh	rCAG RNA binder	SIAE inh	ABHD4 inh	PRMT1 inh conf
CCOC(=O)C1(c2ccccc2)SC(C(=O)OCC)(c2ccccc2)S1 (stereo unspecified)	-3	71*	1	-3	-1	59*
CC(=O)NCCN=C(C)c1sc2ccccc2c1O	-1	25*	1	3	2	21*
CCOC(=O)c1c(-c2ccccc2)oc2cc(CN(C)C)c(O)c(CN(C)C)c12	-1	26*	-28	3	14	3
CCc1cc(C(=O)Nc2ccc(OC)nc2)sc1C	5	26*	-22	-4	-4	7
O=c1c2c([N+](=O)[O-])cc([N+](=O)[O-])cc2nc2ccccn12	6	0	10	-1	16	.
OCCN1CCN(CC(O)COc2ccc(C34CC5CC(CC(C5)C3)C4)cc2)CC1 (stereo unspecified)	7	-1	-7	4	23	.
Cc1ccc(/C=C2\C(=O)Nc3ccccc32)o1	-6	60*	7	-1	19	9
O=C1Nc2ccccc2-c2nnnn2C1N1CCC(Cc2ccccc2)CC1 (stereo unspecified)	-2	-3	3	-4	-10	.
O=C(COCc1ccccc1)N1CC[C@H]2[C@H](CCCN2Cc2cc(F)cc(F)c2)C1	.	-2	-1	11	3	.
Cc1c(Cl)cccc1NC(=O)c1cc(S(=O)(=O)N2CCOCC2)cn1C	4	-4	1	-2	6	.
C=CCN1C(=O)C(CC(=O)O)SC1=Nc1cccc([N+](=O)[O-])c1 (stereo unspecified)	11	-5	1	2	3	.
c1coc(-c2cc3nc(NC4CCCCC4)ccn3n2)c1	4	29*	13	-2	3	8
CCOC(=O)CC(=O)CSc1nc(C)cc(-c2cccnc2)c1C#N	0	0	2	8	3	.
CC1CC2=C(NC(=S)NC2c2ccc(F)cc2)/C(=C/c2ccc(F)cc2)C1 (stereo unspecified)	4	49*	8	0	6	22*
N#Cc1cccc(NC(=O)OCCN2C(=O)CCC23CCC(c2ccccc2)CC3)c1 (stereo unspecified)	.	2	3	0	4	.
Cc1nc(N2CCN(Cc3nc4ccccc4[nH]3)CC2)c2oc3ccccc3c2n1	-2	4	6	-2	-9	.
N#Cc1ccc(CN2CCN(c3ccc(S(=O)(=O)N4CCCC4)cn3)CC2)cc1	-2	3	3	8	-10	.
CC(=O)CSc1cc(-c2ccccc2)nc2ncnn12	-10	28*	-5	-4	1	37*
CCC(CC)CN1CCC(CN2C(=O)C(=O)NC[C@@H]2CC(C)C)CC1	5	-5	-1	7	6	.
CCOc1ccc(N2C(=O)C3Sc4[nH]c(=O)sc4C(/C=C/c4ccccc4)C3C2=O)cc1 (stereo unspecified)	-6	27*	57*	9	5	3
Cc1cc(C(=O)COc2cccnc2[N+](=O)[O-])c(C)n1Cc1cccs1	1	29*	5	6	28	-1
FC(F)(F)c1ccccc1Cn1ccc2ccc(-c3ccc4ccn(Cc5ccccc5)c4c3)cc21	.	4	15	3	4	.
CCCCN(CCCC)c1nc2ccccc2nc1NS(=O)(=O)c1ccc(NC(C)=O)cc1	5	1	4	-3	9	.
O=C1CC(Sc2nnc(-c3ccccc3O)o2)C(=O)N1c1ccccc1 (stereo unspecified)	-2	66*	1	-3	9	65*
CC(C)(C)c1ccc(Cn2cnc(-c3ccc([N+](=O)[O-])cc3)c2)cc1	-4	2	2	4	1	.
SMILES	TCR-CD3 inh	PRMT1 inh	rCAG RNA binder	SIAE inh	ABHD4 inh	PRMT1 inh conf
CC(C)=C1C2C=CC1C1C(=O)N(c3ccc4c(c3)OCO4)C(=O)C21 (stereo unspecified)	9	73*	-4	-4	7	5
N#C/C(=C/c1cn(CC(=O)O)c2ccccc12)C(=O)Nc1ccccc1	4	3	5	-5	5	.
O=C(COC(=O)[C@@H]1CCCN1S(=O)(=O)c1ccc(Cl)cc1)NC12CC3CC(CC(C3)C1)C2	-1	0	-1	-2	6	.
Cc1ccc(N2C(=O)CC(Sc3ncn[nH]3)C2=O)cc1C (stereo unspecified)	10	61*	-2	4	5	44*
O=C(Nc1cccc(S(=O)(=O)N2CCOCC2)c1)c1cn(-c2ccccc2)nc1-c1ccccc1	10	-1	14	-137	-25	.
Cc1ccccc1N1C(=O)C2C3CC(=O)C(c4ccccc43)C2C1=O (stereo unspecified)	1	0	-5	1	4	.
COc1ccc([N+](=O)[O-])cc1NC(=O)C(C)c1ccccc1 (stereo unspecified)	0	-4	2	1	-1	.
Fc1ccc(-n2c(-c3ccc4ccccc4n3)n[nH]c2=S)cc1Cl	3	5	7	8	5	.
COCCNc1nc(Oc2ccc(C(N)=O)cc2)c2sccc2n1	-3	-5	-1	7	5	.
COc1cc(OC)c(NC(=O)Nc2ccc(OC)c(OC)c2)cc1Cl	-3	-1	-3	-2	0	.
NC(=O)c1c(NC(=O)C2CCCO2)sc2c1CCCCC2 (stereo unspecified)	-1	28*	8	4	14	7
CCOc1ccc2nc3sc(C(=O)N4CCOCC4)c(N)c3cc2c1	-6	28*	7	1	4	3
Nc1ccccc1SSc1ccccc1N	-1	83*	1	11	4	84*
CCCCNS(=O)(=O)/C=C/c1cc(C)ccc1CNC(=O)OC(C)(C)C	.	-4	-3	8	-10	.
Nc1nc(N)c2[nH]c(=S)[nH]c2n1	4	54*	3	9	1	9
Clc1nssc1=Nc1nncs1	3	97*	20	2	0	92*
CCCOc1ccc(CNC(=O)c2ccc3c(c2)N(CC)CCS3)cc1	-3	28*	12	8	8	5
COc1ccc2c(C)cc(C)nc2n1	-5	2	0	-3	0	.
O=Nc1c(O)n(Cc2ccccc2)c2ccccc12	-2	-3	2	-40	-11	.
CC1CCN(C(=O)COC(=O)/C=C/c2ccc(Br)o2)CC1	-2	36*	15	3	6	11
COc1ccc(N2C(=O)CC(N3CCC(O)(c4ccc(Cl)cc4)CC3)C2=O)cc1 (stereo unspecified)	5	77*	-4	-5	-4	-1
CCN(CC)C(=O)CC[C@@H]1CC[C@]2(CCCN(Cc3nccs3)C2)O1	.	0	2	5	5	.
CC(C)CCN(C)C1CCN(C(=O)Nc2ccccc2)CC1	.	1	0	-5	-4	.
Cc1cccc2c1CC(C)(C)N/C2=C\C(N)=O	-4	45*	0	14	-6	45*
Cc1ccc(NC(=O)c2cc(-c3ccc(C)o3)nc3ccccc23)cc1	-7	49*	19	-6	-8	25*
O=C(CSC1CC(=O)N(c2ccc(C(=O)O)cc2)C1=O)Nc1ccc(Cl)cc1 (stereo unspecified)	5	39*	7	-5	5	34*
Cc1ccccc1CN1CCCCC(NC(=O)c2cc(-c3ccccc3)no2)C1=O (stereo unspecified)	.	4	5	-7	-5	.
